Assay results gathered from unrelated publications.
Lines come from different studies, so protocols differ.
MAL12: Alpha-glucosidase MAL12 (MAL12, Saccharomyces cerevisiae S288c, UniProt P53341)
MAP3K7: Mitogen-activated protein kinase kinase kinase 7 (MAP3K7, Homo sapiens, UniProt O43318)

| SMILES | target | assay | setting | endpoint | value |
| --- | --- | --- | --- | --- | --- |
| O=c1cc(-c2ccc(O)c(O)c2)oc2cc(O)cc(O)c12 | MAL12 | enzyme activity, inhibitor, absorbance | 50 µM | inhibition | 34.4% |
| CNC(=O)c1ccccc1Nc1nc(Nc2ccc(CO)nc2)ncc1Cl | MAP3K7 | enzyme activity, inhibitor | 1 µM | remaining activity | 64.9% |
| COc1ccc2oc(-c3ccc4nc(N)oc4c3)c/c(=N\c3ccccc3NC(=O)CCN)c2c1 | Bone morphogenetic protein receptor type-1B (BMPR1B, Homo sapiens, UniProt O00238) | binding | 1 µM | remaining binding | 99% |
| COc1cc(O)c2c(c1)O[C@H](c1ccccc1)CC2=O | MAL12 | enzyme activity, inhibitor, absorbance | 50 µM | inhibition | 15.1% |
| C1=C/COCc2cc(ccc2OCCN2CCCC2)Nc2nccc(n2)-c2cccc(c2)COC/1 | Tyrosine-protein kinase Lyn (LYN, Homo sapiens, UniProt P07948) | binding | 0.1 µM | remaining binding | 88% |
| COc1cc2c3c(c1OC)-c1c(OC)ccc(O)c1CC3N(C)CC2 (stereo not drawn) | Alpha-1A adrenergic receptor (ADRA1A, Homo sapiens, UniProt P35348) | ligand displacement, radioligand | 10 µM | inhibition | 9% |
| CNC(=O)c1ccccc1Nc1nc(Nc2ccc(CO)cc2)ncc1Cl | MAP3K7 | enzyme activity, inhibitor | 1 µM | remaining activity | 42.9% |
| O=c1cc(-c2ccccc2)oc2cc(O)cc(O)c12 | MAL12 | enzyme activity, inhibitor, absorbance | 50 µM | inhibition | 31.2% |
| CS(=O)(=NC#N)c1ccccc1Nc1nc(Nc2ccnc(CO)c2)ncc1Cl (stereo not drawn) | MAP3K7 | enzyme activity, inhibitor | 1 µM | remaining activity | 80.5% |
| Nc1ncnc2c1ncn2[C@@H]1O[C@H](COP(=O)(O)OP(=O)(O)OP(=O)(O)O)[C@@H](O)[C@H]1O | Hexokinase HKDC1 (Homo sapiens, UniProt Q2TB90) | enzyme activity, substrate | pH 8 | Km | 410 µM |
| O=c1cc(-c2ccc(O)c(O)c2)oc2c(Br)c(O)c(Br)c(O)c12 | MAL12 | enzyme activity, inhibitor, absorbance | 50 µM | inhibition | 95.1% |
| CCCCC(=O)Nc1ccc(-c2ccc3ncn(CCC)c(=O)c3c2)cn1 | Serine/threonine-protein kinase tousled-like 2 (TLK2, Homo sapiens, UniProt Q86UE8) | binding, competition with immobilised ligand | 0.5 µM | remaining binding | 87% |
